pIC50: −log10 of the molar value.
Assays:
Steryl-sulfatase = target: T1, Steryl-sulfatase (Homo sapiens, UniProt P08842); assay: Inhibition of steroid sulfatase in JEG3 cell membrane; assay type: cell-based, JEG-3
T1 sequence (P08842 whole entry): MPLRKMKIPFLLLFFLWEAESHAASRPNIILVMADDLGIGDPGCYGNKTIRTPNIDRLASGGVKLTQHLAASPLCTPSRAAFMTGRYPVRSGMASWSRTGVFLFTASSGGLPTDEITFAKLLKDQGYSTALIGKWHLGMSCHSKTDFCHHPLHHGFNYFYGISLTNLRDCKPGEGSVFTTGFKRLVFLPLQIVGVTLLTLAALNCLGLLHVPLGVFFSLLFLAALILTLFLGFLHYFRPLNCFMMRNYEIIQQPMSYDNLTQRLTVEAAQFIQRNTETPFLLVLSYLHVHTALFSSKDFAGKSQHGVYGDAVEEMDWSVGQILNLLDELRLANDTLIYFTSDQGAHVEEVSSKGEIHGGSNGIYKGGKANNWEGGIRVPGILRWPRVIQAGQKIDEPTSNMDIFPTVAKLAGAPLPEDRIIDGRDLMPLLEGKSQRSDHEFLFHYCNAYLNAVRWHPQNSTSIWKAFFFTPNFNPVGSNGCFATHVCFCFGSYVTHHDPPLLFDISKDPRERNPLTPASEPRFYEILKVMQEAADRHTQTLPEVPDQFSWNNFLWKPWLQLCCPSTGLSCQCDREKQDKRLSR

Aromatase [1] = target: T2, Aromatase (Homo sapiens, UniProt P11511); assay: Inhibition of aromatase in JEG3 cell membrane; assay type: cell-based, JEG-3
T2 sequence (P11511 whole entry): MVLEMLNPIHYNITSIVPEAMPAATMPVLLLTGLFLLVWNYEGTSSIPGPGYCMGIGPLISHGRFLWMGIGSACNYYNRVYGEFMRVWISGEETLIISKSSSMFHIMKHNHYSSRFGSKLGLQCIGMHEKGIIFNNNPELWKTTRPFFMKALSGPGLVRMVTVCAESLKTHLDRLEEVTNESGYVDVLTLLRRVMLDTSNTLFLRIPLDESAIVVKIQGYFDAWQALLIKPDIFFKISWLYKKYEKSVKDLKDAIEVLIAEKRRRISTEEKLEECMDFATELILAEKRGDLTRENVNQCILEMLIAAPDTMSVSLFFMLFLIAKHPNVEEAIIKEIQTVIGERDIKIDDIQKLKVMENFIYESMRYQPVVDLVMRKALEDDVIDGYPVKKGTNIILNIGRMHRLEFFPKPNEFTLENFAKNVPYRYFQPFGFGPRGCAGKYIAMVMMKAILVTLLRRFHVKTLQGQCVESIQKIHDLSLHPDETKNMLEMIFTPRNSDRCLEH

Aromatase [2] = target: T2, Aromatase; assay: Inhibition of aromatase in JEG3 cell membrane at 1 uM; assay type: cell-based; conditions: JEG-3, human; read-out: Activity
Rattus norvegicus [3] = assay: Inhibition of aromatase in Wistar rat assessed as reduction of PMSG-stimulated plasma estradiol level at 10 mg/kg, po after 3 hrs; assay type: functional
Summary of the method: (§1)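 Female Wistar rats got a single sc injection of PMSG (200 IU). Three days later they received a single oral 10 mg/kg dose in THF/propylene glycol (10:90). Plasma estradiol was measured by radioimmunoassay at 3 or 24 h. Results are % inhibition of PMSG-stimulated estradiol, mean ± SE, n = 3, by Student's t test.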

Rattus norvegicus [4] = assay: Inhibition of steroid sulfatase in Wistar rat liver at 10 mg/kg, po after 3 hrs; assay type: functional
Summary of the method: (§2)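 Female Wistar rats were primed with a single sc injection of PMSG (200 IU). Three days later they were dosed once orally at 10 mg/kg in THF/propylene glycol (10:90). Liver was collected 3 or 24 h after dosing and STS activity assayed. Results are expressed against activity in untreated animals, mean ± SE, n = 3.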

Rattus norvegicus [5] = assay: Inhibition of steroid sulfatase in Wistar rat liver at 10 mg/kg, po; assay type: functional; summary of the method: as §2
Rattus norvegicus [6] = assay: Inhibition of steroid sulfatase in Wistar rat assessed as liver STS activity at 10 mg/kg, po after 24 hrs
Rattus norvegicus [7] = assay: Inhibition of aromatase in Wistar rat assessed as reduction of PMSG-stimulated plasma estradiol level at 10 mg/kg, po after 24 hrs; assay type: functional; summary of the method: as §1
Rattus norvegicus [8] = assay: Inhibition of steroid sulfatase in Wistar rat assessed as liver STS activity at 10 mg/kg, po after 3 hrs

## COc1ccc(CN(c2ccc(C#N)cc2)n2cnnc2)cc1OS(N)(=O)=O
Steryl-sulfatase
  pIC50: < 5.00

## N#Cc1ccc(N(Cc2cc(Cl)c(O)c(Cl)c2)n2cnnc2)cc1
Aromatase [1]
  pIC50: 8.12

## COc1cc(CN(c2ccc(C#N)cc2)n2cnnc2)ccc1O
Aromatase [1]
  pIC50: 8.55

## COc1cc(CN(c2ccc(C#N)cc2)n2cnnc2)cc(Cl)c1O
Aromatase [1]
  pIC50: 9.29

## N#Cc1ccc(N(Cc2ccc(O)c(I)c2)n2cnnc2)cc1
Aromatase [1]
  pIC50: 9.48

## N#Cc1ccc(N(Cc2ccc(OS(N)(=O)=O)cc2)n2cnnc2)cc1
Aromatase [2]
  inhibition at 1 µM: 63.4%

## N#Cc1ccc(N(Cc2ccc(Br)c(OS(N)(=O)=O)c2)n2cnnc2)cc1
Steryl-sulfatase
  pIC50: < 5.00

## N#Cc1ccc(N(Cc2ccc(OS(N)(=O)=O)c(Br)c2)n2cnnc2)cc1
Rattus norvegicus [3]
  inhibition in vivo at 10 mg/kg: 100%
Rattus norvegicus [4]
  inhibition in vivo at 10 mg/kg: 100%
Rattus norvegicus [5]
  inhibition in vivo at 10 mg/kg: 100%
Rattus norvegicus [6]
  inhibition in vivo at 10 mg/kg: 72%
Rattus norvegicus [7]
  inhibition in vivo at 10 mg/kg: 85%
Rattus norvegicus [8]
  inhibition in vivo at 10 mg/kg: 98%

## NS(=O)(=O)Oc1ccc2c3c(c(=O)oc2c1)CCCCC3 [IROSUSTAT]
Rattus norvegicus [6]
  inhibition in vivo at 10 mg/kg: 97%
Rattus norvegicus [8]
  inhibition in vivo at 10 mg/kg: 100%

## N#Cc1ccc(N(Cc2ccc(O)c(C(F)(F)F)c2)n2cnnc2)cc1
Aromatase [1]
  pIC50: 9.06

## N#Cc1ccc(N(Cc2ccc(F)c(O)c2)n2cnnc2)cc1
Aromatase [1]
  pIC50: 9.22

## N#Cc1ccc(C(c2ccc(C#N)cc2)n2cncn2)cc1 [LETROZOLE]
Rattus norvegicus [3]
  inhibition in vivo at 10 mg/kg: 100%
Rattus norvegicus [6]
  inhibition in vivo at 10 mg/kg: 6%
Rattus norvegicus [7]
  inhibition in vivo at 10 mg/kg: 100%
Rattus norvegicus [8]
  inhibition in vivo at 10 mg/kg: 3%

## N#Cc1ccc(N(Cc2ccc(Cl)c(O)c2)n2cnnc2)cc1
Aromatase [1]
  pIC50: 9.74

## N#Cc1ccc(N(Cc2ccc(C(F)(F)F)c(O)c2)n2cnnc2)cc1
Aromatase [1]
  pIC50: 9.40

## N#Cc1ccc(N(Cc2cccc(O)c2)n2cnnc2)cc1
Aromatase [1]
  pIC50: 8.55

## COc1cc(CN(c2ccc(C#N)cc2)n2cnnc2)cc(Cl)c1OS(N)(=O)=O
Steryl-sulfatase
  pIC50: 6.27
Aromatase [1]
  pIC50: 8.54

## N#Cc1ccc(N(Cc2ccc(OS(N)(=O)=O)c(I)c2)n2cnnc2)cc1
Steryl-sulfatase
  pIC50: 6.72
Aromatase [1]
  pIC50: 8.82

## N#Cc1ccc(N(Cc2ccc(OS(N)(=O)=O)c(C#N)c2)n2cnnc2)cc1
Steryl-sulfatase
  pIC50: < 5.00
Aromatase [1]
  pIC50: 7.57

## COc1cc(CN(c2ccc(C#N)cc2)n2cnnc2)ccc1OS(N)(=O)=O
Steryl-sulfatase
  pIC50: 6.42
Aromatase [1]
  pIC50: 7.38

## N#Cc1ccc(N(Cc2ccc(O)c(C#N)c2)n2cnnc2)cc1
Aromatase [1]
  pIC50: 7.62

## N#Cc1ccc(N(Cc2c(F)c(F)c(O)c(F)c2F)n2cnnc2)cc1
Aromatase [1]
  pIC50: 6.80

## N#Cc1ccc(N(Cc2ccc(F)c(OS(N)(=O)=O)c2)n2cnnc2)cc1
Rattus norvegicus [3]
  inhibition in vivo at 10 mg/kg: 82%
Rattus norvegicus [4]
  inhibition in vivo at 10 mg/kg: 100%
Rattus norvegicus [6]
  inhibition in vivo at 10 mg/kg: 33%
Rattus norvegicus [7]
  inhibition in vivo at 10 mg/kg: 20%
Rattus norvegicus [8]
  inhibition in vivo at 10 mg/kg: 98%

## COc1ccc(CN(c2ccc(C#N)cc2)n2cnnc2)cc1O
Aromatase [1]
  pIC50: 8.92

## N#Cc1ccc(N(Cc2ccc(Br)c(O)c2)n2cnnc2)cc1
Aromatase [1]
  pIC50: 9.30
